Data published in ChEMBL document CHEMBL4007393 (J Med Chem, 2017).
≈ marks a conversion by molar mass, not a printed value.

Experiments:
[1] = Kinetic solubility of the compound in water after 30 mins by nephelometric analysis; assay type: physicochemical; conditions: read-out: Kinetic_solubility
How it was run: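 DMSO stock diluted into water to 1% final DMSO and left at ambient temperature for 30 min. Solubility range read by nephelometry.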

[2] = AUC (0 to infinity) in FVB mouse at 30 mg/kg, administered through oral gavage as single dose by LC-MS analysis; assay type: ADME, organism-based; design: dose 30 mg/kg, time infinity, route oral; conditions: in vivo
How it was run: (§1)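 Non-infected mice given one oral gavage dose of 30 mg/kg as an aqueous suspension. Terminal cardiac blood taken under isoflurane, centrifuged at 4 °C, plasma stored at -20 °C. Plasma proteins precipitated with acetonitrile (2:1 or 3:1), supernatant run by LC/MS with diazepam internal standard against a blank mouse plasma calibration curve. PK parameters calculated noncompartmentally.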

[3] = Cmax in FVB mouse at 30 mg/kg, administered through oral gavage as single dose by LC-MS analysis; assay type: ADME, organism-based; design: dose 30 mg/kg, route oral; conditions: in vivo; how it was run: as §1
[4] = Plasma concentration in FVB mouse at 30 mg/kg, administered through oral gavage as single dose measured after 48 hrs post dose by LC-MS analysis; assay type: ADME, organism-based; how it was run: as §1
[5] = tested on: Rattus norvegicus; assay: Drug accumulation in rat at 100 to 300 mg/kg, po administered every third day for 5 doses measured after 2 weeks relative to control; assay type: ADME, organism-based; conditions: in vivo, 336 h
How it was run: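 Male rats were given oral gavage doses of 100 or 300 mg/kg every third day for five doses, alongside a vehicle group. The vehicle was the same formulation used for the mouse efficacy studies. Plasma concentrations were followed over the dosing period to assess accumulation, together with general condition, body weight, biochemistry and histopathology.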

[6] = Plasma concentration in rat at 300 mg/kg, po administered every third day for 5 doses measured after 2 weeks; assay type: ADME, organism-based
How it was run: (§2)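 Male rats dosed by oral gavage at 100 or 300 mg/kg every third day for 5 doses, in the same vehicle as the mouse efficacy and exposure studies; vehicle controls included. Endpoints: general condition, body weight, clinical biochemistry, histopathology, mortality and plasma concentrations.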

[7] = Plasma concentration in rat at 100 mg/kg, po administered every third day for 5 doses measured after 2 weeks; assay type: ADME, organism-based; how it was run: as §2

SMILES	solubility kinetic at 0.5 h [1]	AUC(0-inf) [2]	Cmax [3]	concentration at 48 h [4]	fold change (FC) [5]	concentration at 336 h [6]	concentration at 336 h [7]
c1cc([C@H]2CC[C@]3(CC2)OOC2(O3)C3CC4CC(C3)CC2C4)ccc1OCCN1CCC1 (stereo partly drawn)	> 100 µg/mL	–	–	–	–	–	–
NCCCCOc1ccc([C@H]2CC[C@]3(CC2)OOC2(O3)C3CC4CC(C3)CC2C4)cc1 (stereo partly drawn)	50 to 100 µg/mL (≈ 117 to 234 µM)	11 µM·h	370 nM	23.4 nM	–	–	–
CC(C)(N)CCOc1ccc([C@H]2CC[C@]3(CC2)OOC2(O3)C3CC4CC(C3)CC2C4)cc1 (stereo partly drawn)	50 to 100 µg/mL (≈ 113 to 226 µM)	27.8 µM·h	1050 nM	89.2 nM	1 to 4	–	–
O=C(c1ccc([C@H]2CC[C@]3(CC2)OOC2(O3)C3CC4CC(C3)CC2C4)cc1)N1CCNCC1 (stereo partly drawn)	> 100 µg/mL	–	–	–	–	–	–
c1cc([C@H]2CC[C@]3(CC2)OOC2(O3)C3CC4CC(C3)CC2C4)ccc1OCC1CCNCC1 (stereo partly drawn)	12.5 to 25 µg/mL (≈ 27.6 to 55.1 µM)	8.9 µM·h	465 nM	17.9 nM	–	–	–
c1cc([C@H]2CC[C@]3(CC2)OOC2(O3)C3CC4CC(C3)CC2C4)ccc1OCCN1CCCOCC1 (stereo partly drawn)	3.1 to 6.3 µg/mL (≈ 6.41 to 13 µM)	16.8 µM·h	2610 nM	13.2 nM	–	–	–
c1cc([C@H]2CC[C@]3(CC2)OOC2(O3)C3CC4CC(C3)CC2C4)ccc1OCCC1CCNCC1 (stereo partly drawn)	> 100 µg/mL	34.1 µM·h	1190 nM	192 nM	–	–	–
c1cc([C@H]2CC[C@]3(CC2)OOC2(O3)C3CC4CC(C3)CC2C4)ccc1OCCN1CCNCC1 (stereo partly drawn)	> 100 µg/mL	16.8 µM·h	752 nM	23.9 nM	–	–	–
[O-][S+]1CCN(CCCOc2ccc([C@H]3CC[C@]4(CC3)OOC3(O4)C4CC5CC(C4)CC3C5)cc2)CC1 (stereo partly drawn)	< 1.6 µg/mL	–	–	–	–	1000 to 2000 ng/mL	–
O[C@H]1CC[C@H](NCCCOc2ccc([C@H]3CC[C@]4(CC3)OOC3(O4)C4CC5CC(C4)CC3C5)cc2)CC1 (stereo partly drawn)	> 100 µg/mL	12.8 µM·h	721 nM	26.5 nM	–	–	–
NCCOc1ccc([C@H]2CC[C@]3(CC2)OOC2(O3)C3CC4CC(C3)CC2C4)cc1 (stereo partly drawn)	> 100 µg/mL	3.42 µM·h	287 nM	4.73 nM	1 to 4	–	–
NC1CCN(S(=O)(=O)c2ccc([C@H]3CC[C@]4(CC3)OOC3(O4)C4CC5CC(C4)CC3C5)cc2)CC1 (stereo partly drawn)	12.5 to 25 µg/mL (≈ 24.9 to 49.7 µM)	–	–	–	–	–	–
CC(C)(O)CN1CCC(Oc2ccc([C@H]3CC[C@]4(CC3)OOC3(O4)C4CC5CC(C4)CC3C5)cc2)CC1 (stereo partly drawn)	1.6 to 3.1 µg/mL (≈ 3.13 to 6.06 µM)	27.7 µM·h	1810 nM	22.7 nM	–	1000 to 2000 ng/mL	–
CC(C)(O)CNCCCOc1ccc([C@H]2CC[C@]3(CC2)OOC2(O3)C3CC4CC(C3)CC2C4)cc1 (stereo partly drawn)	> 100 µg/mL	22.8 µM·h	1210 nM	36 nM	–	> 1900 ng/mL	–
FC1(F)C2CC3CC1CC(C2)C31OO[C@]2(CC[C@@H](c3ccc(OCCN4CCOCC4)cc3)CC2)O1 (stereo partly drawn)	1.6 to 3.1 µg/mL (≈ 3.16 to 6.13 µM)	–	–	–	–	–	–
c1cc([C@H]2CC[C@]3(CC2)OOC2(O3)C3CC4CC(C3)CC2C4)ccc1OC1CCNCC1 (stereo partly drawn)	> 100 µg/mL	16.4 µM·h	810 nM	49.4 nM	–	–	–
c1cc([C@H]2CC[C@]3(CC2)OOC2(O3)C3CC4CC(C3)CC2C4)ccc1CN1CCOCC1 (stereo partly drawn)	1.6 to 3.1 µg/mL (≈ 3.64 to 7.05 µM)	–	–	–	–	–	–
c1cc([C@H]2CC[C@]3(CC2)OOC2(O3)C3CC4CC(C3)CC2C4)ccc1OCCCN1CCOCC1 (stereo partly drawn)	1.6 to 3.1 µg/mL (≈ 3.31 to 6.41 µM)	–	–	–	–	–	–
CC1(C)CC(O)(COc2ccc([C@H]3CC[C@]4(CC3)OOC3(O4)C4CC5CC(C4)CC3C5)cc2)CC(C)(C)N1 (stereo partly drawn)	> 100 µg/mL	32.9 µM·h	1000 nM	122 nM	–	–	–
c1ccc([C@H]2CC[C@]3(CC2)OOC2(O3)C3CC4CC(C3)CC2C4)c(OCCN2CCOCC2)c1 (stereo partly drawn)	3.1 to 6.3 µg/mL (≈ 6.6 to 13.4 µM)	–	–	–	–	–	–
CC(C)(CN)Oc1ccc([C@H]2CC[C@]3(CC2)OOC2(O3)C3CC4CC(C3)CC2C4)cc1 (stereo partly drawn)	> 100 µg/mL	11.3 µM·h	529 nM	7.97 nM	–	–	–
CS(=O)(=O)N1CCN(CCCOc2ccc([C@H]3CC[C@]4(CC3)OOC3(O4)C4CC5CC(C4)CC3C5)cc2)CC1 (stereo partly drawn)	< 1.6 µg/mL	–	–	–	–	–	–
c1cc([C@H]2CC[C@]3(CC2)OOC2(O3)C3CC4CC(C3)CC2C4)ccc1OCCOC1CCNCC1 (stereo partly drawn)	50 to 100 µg/mL (≈ 103 to 207 µM)	19 µM·h	633 nM	97.6 nM	–	–	–
c1cc([C@H]2CC[C@]3(CC2)OOC2(O3)C3CC4CC(C3)CC2C4)ccc1OCCN1CC2(COC2)C1 (stereo partly drawn)	50 to 100 µg/mL (≈ 104 to 208 µM)	–	–	–	–	–	–
c1cc([C@H]2CC[C@]3(CC2)OOC2(O3)C3CC4CC(C3)CC2C4)ccc1OCCN1CCCCC1 (stereo partly drawn)	6.3 to 12.5 µg/mL (≈ 13.5 to 26.7 µM)	–	–	–	–	–	–
N[C@H]1CC[C@@H](Oc2ccc([C@H]3CC[C@]4(CC3)OOC3(O4)C4CC5CC(C4)CC3C5)cc2)CC1 (stereo partly drawn)	25 to 50 µg/mL (≈ 55.1 to 110 µM)	29.5 µM·h	1170 nM	145 nM	1 to 4	–	–
NCCCOc1ccc([C@H]2CC[C@]3(CC2)OOC2(O3)C3CC4CC(C3)CC2C4)cc1 (stereo partly drawn)	–	–	–	–	1 to 4	–	–
CC(C)(N)CNC(=O)C[C@H]1CC[C@]2(CC1)OOC1(O2)C2CC3CC(C2)CC1C3 (stereo partly drawn)	> 100 µg/mL	2.61 µM·h	776 nM	< 1 nM	–	–	–
c1cc([C@H]2CC[C@]3(CC2)OO[C@]2(O3)C3CC4CC(C3)CC2C4)ccc1OCCN1CCOCC1 [ARTEFENOMEL]	< 1.6 µg/mL	38.7 µM·h	3800 nM	132 nM	–	6300 ng/mL	4600 ng/mL
